Reference: ChEMBL document CHEMBL3868583, “6-Aryl substituted 4-(4-cyanomethyl) phenylamino quinazolines as a new class of isoform-selective PI3K-alpha inhibitors” (Eur J Med Chem, 2016)
In brackets after ≈: the same amount, converted by molar mass.

How the values were obtained:
[1] = species: Homo sapiens; experiment: Selectivity ratio of IC50 for PI3Kdelta (unknown origin) to IC50 for PI3Kalpha (unknown origin)
[2] = Cytotoxicity against human PANC1 cells assessed as cell growth inhibition after 48 hrs by MTT assay; assay type: functional; conditions: PANC-1, 48 h
Procedure, shortened: (§1)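 MTT assay: 3 × 10^3 cells/well seeded, compounds added after 24 h at final […], 48 h exposure. MTT (2.5 mg/mL in PBS) added, formazan dissolved in DMSO, absorbance 570 nm. Viability as % of untreated; three independent experiments, mean ± SD.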

[3] = Thermodynamic equilibrium solubility of compound in PBS up to 300 ug after 4 hrs by UV absorbance method; assay type: physicochemical; conditions: read-out: Therm_solubility
Procedure, shortened: (§2)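 Methanol stock evaporated in wells to give 1–300 µg solid; 200 µl medium (water, PBS, SGF or SIF) added, shaken 300 rpm 4 h at 25 ± 1 °C, equilibrated overnight, centrifuged; supernatant UV absorbance at λmax; saturation point from concentration–absorbance curve; triplicate.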

[4] = Cytotoxicity against HEK293 cells assessed as cell growth inhibition after 48 hrs by MTT assay; assay type: toxicity, cell-based; conditions: human
[5] = Efflux ratio of permeability in human Caco2 cells after 90 mins by LC-MS/MS analysis; assay type: ADME, cell-based; conditions: Caco-2
Procedure, shortened: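 Caco-2 monolayers grown 21 days (TEER >500). Compound in HBSS with 10 mM HEPES dosed to the apical chamber, and in a repeat run to the basolateral chamber. Both chambers sampled at 0 and 90 min at 37 °C. Analysis by LC-MS/MS.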

[6] = target: CYP3A4 (Homo sapiens, UniProt P08684); experiment: Inhibition of human CYP3A4 at 10 uM after 10 mins by fluorescence assay; assay type: ADME
Sequence of CYP3A4 (P08684 whole entry): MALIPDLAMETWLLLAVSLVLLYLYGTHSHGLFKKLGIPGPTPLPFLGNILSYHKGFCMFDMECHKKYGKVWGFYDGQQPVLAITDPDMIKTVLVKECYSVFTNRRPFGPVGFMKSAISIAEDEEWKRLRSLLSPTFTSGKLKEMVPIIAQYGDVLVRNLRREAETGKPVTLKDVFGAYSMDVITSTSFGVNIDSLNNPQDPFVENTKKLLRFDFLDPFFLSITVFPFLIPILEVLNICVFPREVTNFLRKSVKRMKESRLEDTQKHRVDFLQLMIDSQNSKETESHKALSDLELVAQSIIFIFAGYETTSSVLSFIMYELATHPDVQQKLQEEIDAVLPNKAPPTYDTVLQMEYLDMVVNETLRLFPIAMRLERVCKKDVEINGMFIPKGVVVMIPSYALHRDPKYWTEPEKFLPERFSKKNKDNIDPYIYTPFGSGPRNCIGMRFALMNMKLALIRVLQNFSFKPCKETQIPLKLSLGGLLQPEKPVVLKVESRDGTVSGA

[7] = Cytotoxicity against human HL60 cells assessed as cell growth inhibition after 48 hrs by MTT assay; assay type: functional; conditions: HL-60, 48 h; procedure, shortened: as §1
[8] = target: T1, CYP1A2 (Homo sapiens, UniProt P05177); experiment: Inhibition of human CYP1A2 at 10 uM after 10 mins by fluorescence assay; assay type: ADME
T1 sequence (P05177 whole entry): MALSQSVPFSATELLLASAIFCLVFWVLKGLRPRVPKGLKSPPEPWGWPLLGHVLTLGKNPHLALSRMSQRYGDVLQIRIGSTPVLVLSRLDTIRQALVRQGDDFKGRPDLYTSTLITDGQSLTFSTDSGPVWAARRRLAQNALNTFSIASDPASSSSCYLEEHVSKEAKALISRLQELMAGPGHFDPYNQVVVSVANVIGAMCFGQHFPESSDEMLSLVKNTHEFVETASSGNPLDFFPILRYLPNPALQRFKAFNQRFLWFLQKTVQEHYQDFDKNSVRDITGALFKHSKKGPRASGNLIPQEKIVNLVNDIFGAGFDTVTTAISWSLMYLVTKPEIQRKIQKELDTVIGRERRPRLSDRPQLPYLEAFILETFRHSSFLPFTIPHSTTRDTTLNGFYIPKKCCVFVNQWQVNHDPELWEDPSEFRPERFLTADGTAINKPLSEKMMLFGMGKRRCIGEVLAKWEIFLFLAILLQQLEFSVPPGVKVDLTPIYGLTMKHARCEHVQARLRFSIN

[9] = target: CYP2D6 (Homo sapiens, UniProt P10635); experiment: Inhibition of human CYP2D6 at 10 uM after 10 mins by fluorescence assay; assay type: ADME
Sequence of CYP2D6 (P10635 whole entry): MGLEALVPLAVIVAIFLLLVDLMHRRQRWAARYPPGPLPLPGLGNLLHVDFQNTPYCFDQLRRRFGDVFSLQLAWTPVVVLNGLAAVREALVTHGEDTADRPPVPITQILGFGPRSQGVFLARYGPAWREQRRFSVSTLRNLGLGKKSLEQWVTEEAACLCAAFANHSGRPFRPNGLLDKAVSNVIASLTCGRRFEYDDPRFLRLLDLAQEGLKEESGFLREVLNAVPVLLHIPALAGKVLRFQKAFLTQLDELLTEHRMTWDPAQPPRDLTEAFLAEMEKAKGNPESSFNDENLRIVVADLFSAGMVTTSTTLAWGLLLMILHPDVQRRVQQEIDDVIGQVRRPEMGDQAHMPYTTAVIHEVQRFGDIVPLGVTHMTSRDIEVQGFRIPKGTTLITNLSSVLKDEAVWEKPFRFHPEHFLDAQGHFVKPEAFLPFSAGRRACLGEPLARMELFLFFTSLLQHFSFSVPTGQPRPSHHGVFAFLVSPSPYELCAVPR

[10] = target: CYP2C19 (Homo sapiens, UniProt P33261); experiment: Inhibition of human CYP2C19 at 10 uM after 10 mins by fluorescence assay; assay type: ADME
Sequence of CYP2C19 (P33261 whole entry): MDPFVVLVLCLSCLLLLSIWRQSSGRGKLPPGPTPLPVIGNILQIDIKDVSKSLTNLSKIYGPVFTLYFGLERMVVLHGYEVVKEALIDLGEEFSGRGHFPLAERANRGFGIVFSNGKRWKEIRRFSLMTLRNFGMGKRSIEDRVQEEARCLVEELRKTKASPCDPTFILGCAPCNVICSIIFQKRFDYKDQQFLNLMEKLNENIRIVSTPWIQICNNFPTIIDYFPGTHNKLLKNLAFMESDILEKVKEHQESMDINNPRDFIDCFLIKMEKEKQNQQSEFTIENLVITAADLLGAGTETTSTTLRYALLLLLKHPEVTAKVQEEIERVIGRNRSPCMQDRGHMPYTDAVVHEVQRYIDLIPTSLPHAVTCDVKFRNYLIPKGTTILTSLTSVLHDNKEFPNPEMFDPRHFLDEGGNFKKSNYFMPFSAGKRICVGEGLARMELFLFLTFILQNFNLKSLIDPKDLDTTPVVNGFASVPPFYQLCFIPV

[11] = Thermodynamic equilibrium solubility of compound in water up to 300 ug after 4 hrs by UV absorbance method; assay type: physicochemical; conditions: read-out: Therm_solubility; procedure, shortened: as §2
[12] = Cytotoxicity against human MCF7 cells assessed as cell growth inhibition after 48 hrs by MTT assay; assay type: functional; conditions: MCF7, 48 h; procedure, shortened: as §1
[13] = Cytotoxicity against human A375 cells assessed as cell growth inhibition after 48 hrs by MTT assay; assay type: functional; conditions: A-375, 48 h; procedure, shortened: as §1
[14] = Cytotoxicity against HGF cells assessed as cell growth inhibition after 48 hrs by MTT assay; assay type: toxicity, cell-based; conditions: human
[15] = species: Homo sapiens; experiment: Selectivity ratio of IC50 for PI3Kgamma (unknown origin) to IC50 for PI3Kalpha (unknown origin)
[16] = species: Homo sapiens; experiment: Selectivity ratio of IC50 for PI3Kbeta (unknown origin) to IC50 for PI3Kalpha (unknown origin)
[17] = target: Phosphatidylinositol 4,5-bisphosphate 3-kinase catalytic subunit alpha isoform (Homo sapiens, UniProt P42336); experiment: Inhibition of PI3Kalpha (unknown origin) using diC8 PIP2 as substrate at 0.5 uM after 80 mins by ADP-glo assay
Sequence of Phosphatidylinositol 4,5-bisphosphate 3-kinase catalytic subunit alpha isoform (P42336 whole entry, canonical isoform): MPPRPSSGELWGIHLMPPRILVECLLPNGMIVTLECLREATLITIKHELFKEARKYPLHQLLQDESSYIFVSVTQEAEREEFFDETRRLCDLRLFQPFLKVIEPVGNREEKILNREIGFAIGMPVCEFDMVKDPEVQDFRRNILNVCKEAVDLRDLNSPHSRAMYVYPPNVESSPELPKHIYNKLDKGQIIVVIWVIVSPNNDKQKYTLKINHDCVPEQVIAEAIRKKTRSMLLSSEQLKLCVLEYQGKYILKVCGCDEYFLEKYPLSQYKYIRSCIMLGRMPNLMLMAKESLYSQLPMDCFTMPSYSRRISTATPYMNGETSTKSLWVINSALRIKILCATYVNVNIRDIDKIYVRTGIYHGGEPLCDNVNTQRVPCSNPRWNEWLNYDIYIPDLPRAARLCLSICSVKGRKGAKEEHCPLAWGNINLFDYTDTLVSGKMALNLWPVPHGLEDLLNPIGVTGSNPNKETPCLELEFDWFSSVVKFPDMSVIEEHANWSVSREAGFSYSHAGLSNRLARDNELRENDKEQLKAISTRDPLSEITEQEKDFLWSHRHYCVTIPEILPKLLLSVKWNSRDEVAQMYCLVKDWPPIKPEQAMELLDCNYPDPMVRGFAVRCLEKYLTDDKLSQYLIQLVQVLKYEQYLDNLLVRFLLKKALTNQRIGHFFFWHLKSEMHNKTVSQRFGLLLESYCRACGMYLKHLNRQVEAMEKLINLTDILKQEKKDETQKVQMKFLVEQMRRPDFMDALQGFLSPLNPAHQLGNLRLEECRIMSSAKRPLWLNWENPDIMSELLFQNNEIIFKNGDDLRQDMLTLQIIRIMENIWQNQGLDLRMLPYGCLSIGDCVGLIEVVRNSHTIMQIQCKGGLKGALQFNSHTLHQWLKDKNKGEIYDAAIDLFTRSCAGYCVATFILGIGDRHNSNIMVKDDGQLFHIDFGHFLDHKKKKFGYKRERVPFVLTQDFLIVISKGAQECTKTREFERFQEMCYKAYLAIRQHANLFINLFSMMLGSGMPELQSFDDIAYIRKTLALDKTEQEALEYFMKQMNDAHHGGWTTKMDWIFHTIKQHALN

[18] = test system: PC-3; experiment: Induction of cell cycle arrest in human PC3 cells assessed as accumulation at subG1 phase after 24 hrs by propidium iodide-staining based FACS analysis; assay type: functional
Procedure, shortened: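 PC-3 cells exposed 24 h at indicated concentrations, pelleted, fixed overnight in ice-cold 70% ethanol at 4 °C, RNase 0.2 mg/mL at 37 °C 1 h, propidium iodide 10 µg/mL 30 min in dark; 10,000 events acquired (FL2-A vs FL2-W); DNA histograms modelled for apoptotic (sub-G1), G1, S and G2-M fractions.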

[19] = test system: MCF7; experiment: Induction of cell cycle arrest in human MCF7 cells assessed as accumulation at subG1 phase after 24 hrs by propidium iodide-staining based FACS analysis; assay type: functional
Procedure, shortened: (§3)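 MCF-7 or PC-3 cells treated at indicated concentrations for 24 h, pelleted, PBS-washed, fixed in ice-cold 70% ethanol overnight at 4 °C. RNase 0.2 mg/mL 1 h at 37 °C, propidium iodide 10 µg/mL 30 min dark. 10,000 events (FL2-A vs FL2-W) by flow cytometry; fractions in apoptosis/sub-G1, G1, S, G2-M.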

[20] = Thermodynamic equilibrium solubility of compound in simulated gastric fluid up to 300 ug after 4 hrs by UV absorbance method; assay type: ADME; conditions: read-out: Therm_solubility; procedure, shortened: as §2
[21] = Thermodynamic equilibrium solubility of compound in simulated intestinal fluid up to 300 ug after 4 hrs by UV absorbance method; assay type: ADME; conditions: read-out: Therm_solubility; procedure, shortened: as §2
[22] = target: CYP2C9 (Homo sapiens, UniProt P11712); experiment: Inhibition of human CYP2C9 at 10 uM after 10 mins by fluorescence assay; assay type: ADME
Sequence of CYP2C9 (P11712 whole entry): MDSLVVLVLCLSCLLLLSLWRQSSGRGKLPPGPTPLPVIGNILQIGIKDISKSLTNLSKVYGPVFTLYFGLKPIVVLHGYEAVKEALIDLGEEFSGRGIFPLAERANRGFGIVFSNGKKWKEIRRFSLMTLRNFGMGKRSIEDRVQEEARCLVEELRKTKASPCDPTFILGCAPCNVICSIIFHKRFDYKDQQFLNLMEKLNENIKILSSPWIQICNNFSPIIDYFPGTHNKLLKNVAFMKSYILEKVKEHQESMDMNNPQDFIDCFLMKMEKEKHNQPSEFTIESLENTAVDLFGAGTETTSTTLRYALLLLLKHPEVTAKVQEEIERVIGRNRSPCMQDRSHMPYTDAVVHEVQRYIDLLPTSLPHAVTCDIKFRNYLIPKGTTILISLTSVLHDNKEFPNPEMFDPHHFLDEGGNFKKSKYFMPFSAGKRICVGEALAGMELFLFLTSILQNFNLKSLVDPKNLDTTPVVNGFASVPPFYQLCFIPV

[23] = test system: PC-3; experiment: Induction of cell cycle arrest in human PC3 cells assessed as accumulation at G2 phase at 10 uM after 24 hrs by propidium iodide-staining based FACS analysis (reference value: 17 %); assay type: functional; procedure, shortened: as §3
[24] = Cytotoxicity against human PC3 cells assessed as cell growth inhibition after 48 hrs by MTT assay; assay type: functional; conditions: PC-3, 48 h; procedure, shortened: as §1
[25] = Cytotoxicity against human FR2 cells assessed as cell growth inhibition after 48 hrs by MTT assay; assay type: toxicity, cell-based
[26] = test system: MCF7; experiment: Induction of cell cycle arrest in human MCF7 cells assessed as apoptotic cells at 20 uM after 24 hrs by propidium iodide-staining based FACS analysis (reference value: 8 %); assay type: functional; procedure, shortened: as §3
[27] = test system: Mus musculus; experiment: Toxicity in Swiss mouse implanted with Swiss mouse EAT cells assessed as body weight at 15 mg/kg, ip administered for 1 to 9 days measured on day 1 (reference value: 21.6 g); assay type: organism-based; conditions: in vivo

With `N#CCc1ccc(Nc2ncnc3ccc(-c4cncc5ccccc45)cc23)cc1` the Ratio IC50 [1] was 5.9, the GI50 [2] was 9 µM and the solubility thermodynamic at 4 h [3] was 1 µg/mL (≈ 2.58 µM). The GI50 at 48 h [4] was greater than 50 µM, the efflux ratio at 1.5 h [5] was 1.2 and the inhibition at 10 min, 10 µM [6] was 27%. It also gave a GI50 [7] of 10 µM, an inhibition at 10 min, 10 µM [8] of 72% and an inhibition at 10 min, 10 µM [9] of -35%. The inhibition at 10 min, 10 µM [10] was 34%, the solubility thermodynamic at 4 h [11] was 1 µg/mL (≈ 2.58 µM) and the GI50 [12] was 12 µM. The GI50 [13] was 12 µM, the GI50 at 48 h [14] was greater than 50 µM and the Ratio IC50 [15] was 56. For the same compound, the Ratio IC50 [16] was greater than 133, the inhibition [17] was 48.8% and the Activity [18] was “Dose-dependent effect”. The Activity [19] was “Dose-dependent effect”, the solubility thermodynamic at 4 h [20] was 800 µg/mL (≈ 2060 µM) and the solubility thermodynamic at 4 h [21] was 1 µg/mL (≈ 2.58 µM). It also gave an inhibition at 10 min, 10 µM [22] of 87%, an Activity [23] of 3% and a GI50 [24] of 9 µM. For the same compound, the GI50 at 48 h [25] was greater than 50 µM.

`N#CCc1ccc(Nc2ncnc3ccc(-c4ccc5[nH]ccc5c4)cc23)cc1` gave a Ratio IC50 [1] greater than 49.7, a GI50 [2] of 16 µM and a solubility thermodynamic at 4 h [3] of 10 µg/mL (≈ 26.6 µM). It also gave a GI50 at 48 h [4] greater than 50 µM, an efflux ratio at 1.5 h [5] of 1.3 and an inhibition at 10 min, 10 µM [6] of 51%. It also gave a GI50 [7] of 18 µM, an Activity [26] of 12% and an inhibition at 10 min, 10 µM [8] of 30%. For the same compound, the inhibition at 10 min, 10 µM [9] was 29%, the inhibition at 10 min, 10 µM [10] was 10% and the solubility thermodynamic at 4 h [11] was 10 µg/mL (≈ 26.6 µM). The GI50 [12] was 7 µM, the GI50 [13] was 31 µM and the GI50 at 48 h [14] was greater than 50 µM. It also gave a Ratio IC50 [15] of 3.7, a Ratio IC50 [16] greater than 49.7 and an inhibition [17] of 47.5%. The Activity [18] was “Dose-dependent effect”, the Activity [19] was “Dose-dependent effect” and the solubility thermodynamic at 4 h [20] was 80 µg/mL (≈ 213 µM). For the same compound, the solubility thermodynamic at 4 h [21] was 5 µg/mL (≈ 13.3 µM), the inhibition at 10 min, 10 µM [22] was 88% and the Activity [27] was 19.85 g. The GI50 [24] was 24 µM and the GI50 at 48 h [25] was greater than 50 µM.
